Measured values from ChEMBL document CHEMBL1165962, “Rearranged diterpenoids from the biotransformation of ent-trachyloban-18-oic acid by Rhizopus arrhizus” (J Nat Prod, 2010).
Activity calls are given as the source filed them. The calls are words filed in the database; no cut-off is given here.

Legend:
KB [1] = experiment: Cytotoxicity against human KB cells at 10 ug/mL; format: functional, cell-based
Method in brief: (§1)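 Single-concentration screen at 10 µg/mL in KB (oral epidermoid carcinoma) and HCT-116 (human colon carcinoma) cells, run by a previously published cytotoxicity method. Taxotere served as the reference.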

KB [2] = experiment: Cytotoxicity against human KB cells; format: functional, cell-based
Method in brief: (§2)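 Growth inhibition measured by a previously published method in KB (oral epidermoid carcinoma) and HCT-116 (human colon carcinoma) cells. Taxotere served as the reference compound. IC50 was reported.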

HCT-116 [3] = experiment: Cytotoxicity against human HCT116 cells at 10 ug/mL; format: functional, cell-based; method in brief: as §1
HCT-116 [4] = experiment: Cytotoxicity against human HCT116 cells; format: functional, cell-based; method in brief: as §2
Bcl-2-like protein 1 = Bcl-2-like protein 1 (Homo sapiens, UniProt Q07817); experiment: Displacement of fluorescently-tagged BH3 peptide from Bcl-XL by fluorimetric assay
Method in brief: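 Fluorescence-polarization competition assay in which test compound displaces a fluorescent-tagged Bak BH3-domain peptide from Bcl-xL. Unlabeled Bak(BH3) peptide served as the positive control. Output was percent inhibition of labeled-peptide binding, or IC50 as the concentration giving 50% inhibition.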

Sequence of Bcl-2-like protein 1 (Q07817 whole entry): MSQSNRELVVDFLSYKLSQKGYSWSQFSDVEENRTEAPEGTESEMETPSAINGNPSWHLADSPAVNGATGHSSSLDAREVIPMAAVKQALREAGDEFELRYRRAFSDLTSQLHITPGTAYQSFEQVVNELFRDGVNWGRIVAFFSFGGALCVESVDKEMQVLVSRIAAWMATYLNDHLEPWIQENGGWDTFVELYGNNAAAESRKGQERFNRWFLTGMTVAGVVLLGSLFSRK

SMILES	IC50 (Bcl-2-like protein 1; read-out: IC50) [µM]	IC50 (Bcl-2-like protein 1)	inhibition (KB [1])	IC50 (KB [2]) [µM]	inhibition (HCT-116 [3])	IC50 (HCT-116 [4]) [µM]
C[C@]12[C@H](O)CC[C@@](C)(C(=O)O)[C@@H]1CC[C@]13C[C@@H](C=C[C@@H]12)[C@@](C)(O)C3		Not Active	inactive	> 29.9	inactive	> 29.9
CC1=C[C@]23CC[C@@H]4[C@](C)([C@H](O)CC[C@@]4(C)C(=O)O)[C@H]2[C@H]2[C@H](C3)[C@@H]12		Not Active	inactive	> 31.6	inactive	> 31.6
CO[C@@]1(C)C[C@]23CC[C@@H]4[C@](C)([C@H](O)CC[C@@]4(C)C(=O)O)[C@H]2C=C[C@@H]1C3		Not Active	inactive	> 28.7	inactive	> 28.7
CC(=O)O[C@@]12CO[C@@H]1C[C@H](O)[C@@]1(C)C(=O)[C@H](O)C3=C(C)[C@@H](OC(=O)[C@H](O)[C@@H](NC(=O)OC(C)(C)C)c4ccccc4)C[C@@](O)([C@@H](OC(=O)c4ccccc4)[C@H]21)C3(C)C [DOCETAXEL]				0.00015		0.0012

Now from value to compound, other results behind:

IC50 (Bcl-2-like protein 1; read-out: IC50) [µM]	IC50 (Bcl-2-like protein 1)	SMILES	inhibition (KB [1])	IC50 (KB [2]) [µM]	inhibition (HCT-116 [3])	IC50 (HCT-116 [4]) [µM]
380		C[C@]12CCC[C@@](C)(C(=O)O)[C@@H]1CC[C@]13C[C@@H](C=C[C@@H]12)[C@@](C)(O)C3	inactive	> 31.4	inactive	> 31.4
400		C[C@]12CCC[C@@](C)(C(=O)O)[C@@H]1CC[C@]13C[C@@H]4[C@H](C[C@H]12)[C@]4(C)C3				
	Not Active	C[C@]12C[C@]34CC[C@@H]5[C@](C)([C@H](O)CC[C@@]5(C)C(=O)O)[C@@H]3C[C@H]1[C@H]2C4	inactive	> 31.4	inactive	> 31.4
220		C[C@]12CCC[C@@](C)(C(=O)O)[C@@H]1CC[C@]13C[C@@H]4[C@H](C[C@H]12)[C@]4(CO)C3	inactive	> 31.4	inactive	> 31.4
